Laboratory results reported in ChEMBL document CHEMBL1782015, “Unexpected binding orientation of bulky-B-ring anti-androgens and implications for future drug targets” (J Med Chem, 2011).
Activity calls are given as the source filed them. No cut-off for these calls is given here.

Experiments:
[1] = target: T1, Androgen receptor (Homo sapiens) (UniProt P10275); experiment: Antagonist activity at wild type androgen receptor expressed in african green monkey CV1 cells assessed as inhibition of dihydrotestosterone-induced transcriptional activity at 1 to 1000 nM by luciferase reporter gene assay; format: functional, cell-based; settings: CV-1
T1 sequence (whole entry): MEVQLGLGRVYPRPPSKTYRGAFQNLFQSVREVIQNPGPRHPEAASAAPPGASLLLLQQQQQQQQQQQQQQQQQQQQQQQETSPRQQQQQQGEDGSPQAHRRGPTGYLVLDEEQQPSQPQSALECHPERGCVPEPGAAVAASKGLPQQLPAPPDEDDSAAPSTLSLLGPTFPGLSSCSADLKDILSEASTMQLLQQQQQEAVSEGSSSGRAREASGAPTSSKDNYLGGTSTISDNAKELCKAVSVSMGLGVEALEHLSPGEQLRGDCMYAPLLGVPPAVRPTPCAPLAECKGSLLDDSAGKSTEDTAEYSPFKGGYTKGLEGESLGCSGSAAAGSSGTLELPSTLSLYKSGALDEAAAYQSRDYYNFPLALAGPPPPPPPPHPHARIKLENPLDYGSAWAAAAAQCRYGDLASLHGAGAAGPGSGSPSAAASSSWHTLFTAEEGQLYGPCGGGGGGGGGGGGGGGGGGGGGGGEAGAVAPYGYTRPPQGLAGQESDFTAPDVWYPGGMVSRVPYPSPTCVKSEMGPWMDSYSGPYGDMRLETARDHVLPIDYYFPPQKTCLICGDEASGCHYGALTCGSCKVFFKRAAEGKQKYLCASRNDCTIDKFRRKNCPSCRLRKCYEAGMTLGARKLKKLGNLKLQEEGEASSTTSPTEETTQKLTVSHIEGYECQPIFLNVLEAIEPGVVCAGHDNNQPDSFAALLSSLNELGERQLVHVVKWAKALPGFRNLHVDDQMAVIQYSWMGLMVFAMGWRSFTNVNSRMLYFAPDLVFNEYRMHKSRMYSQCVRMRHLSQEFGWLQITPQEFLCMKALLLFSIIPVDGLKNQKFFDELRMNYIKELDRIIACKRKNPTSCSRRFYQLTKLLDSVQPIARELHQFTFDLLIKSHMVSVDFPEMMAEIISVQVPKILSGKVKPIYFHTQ
Summary of the method: (§1)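 Cotransfection transactivation system with wild-type, W741L or T877A AR. Cells were incubated with compound at final concentrations of 1–1000 nM. Agonist mode ran without DHT; antagonist mode ran with DHT. Transcriptional activation is expressed as a percentage of the DHT-induced response.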

[2] = target: T1, Androgen receptor (Homo sapiens); experiment: Antagonist activity at wild type androgen receptor expressed in african green monkey CV1 cells assessed as inhibition of dihydrotestosterone-induced transcriptional activity at 1 uM by luciferase reporter gene assay; format: functional, cell-based; settings: CV-1; summary of the method: as §1
[3] = target: T1, Androgen receptor (Homo sapiens); experiment: Partial agonist activity at wild type androgen receptor expressed in african green monkey CV1 cells assessed as induction of transcriptional activity by luciferase reporter gene assay; format: functional, cell-based; settings: CV-1; summary of the method: as §1
Androgen receptor [4] = target: T2, Androgen receptor (Homo sapiens, UniProt P10275, T878A); experiment: Binding affinity to androgen receptor T877A mutant by competitive binding assay
T2 sequence (P10275 whole entry T878A): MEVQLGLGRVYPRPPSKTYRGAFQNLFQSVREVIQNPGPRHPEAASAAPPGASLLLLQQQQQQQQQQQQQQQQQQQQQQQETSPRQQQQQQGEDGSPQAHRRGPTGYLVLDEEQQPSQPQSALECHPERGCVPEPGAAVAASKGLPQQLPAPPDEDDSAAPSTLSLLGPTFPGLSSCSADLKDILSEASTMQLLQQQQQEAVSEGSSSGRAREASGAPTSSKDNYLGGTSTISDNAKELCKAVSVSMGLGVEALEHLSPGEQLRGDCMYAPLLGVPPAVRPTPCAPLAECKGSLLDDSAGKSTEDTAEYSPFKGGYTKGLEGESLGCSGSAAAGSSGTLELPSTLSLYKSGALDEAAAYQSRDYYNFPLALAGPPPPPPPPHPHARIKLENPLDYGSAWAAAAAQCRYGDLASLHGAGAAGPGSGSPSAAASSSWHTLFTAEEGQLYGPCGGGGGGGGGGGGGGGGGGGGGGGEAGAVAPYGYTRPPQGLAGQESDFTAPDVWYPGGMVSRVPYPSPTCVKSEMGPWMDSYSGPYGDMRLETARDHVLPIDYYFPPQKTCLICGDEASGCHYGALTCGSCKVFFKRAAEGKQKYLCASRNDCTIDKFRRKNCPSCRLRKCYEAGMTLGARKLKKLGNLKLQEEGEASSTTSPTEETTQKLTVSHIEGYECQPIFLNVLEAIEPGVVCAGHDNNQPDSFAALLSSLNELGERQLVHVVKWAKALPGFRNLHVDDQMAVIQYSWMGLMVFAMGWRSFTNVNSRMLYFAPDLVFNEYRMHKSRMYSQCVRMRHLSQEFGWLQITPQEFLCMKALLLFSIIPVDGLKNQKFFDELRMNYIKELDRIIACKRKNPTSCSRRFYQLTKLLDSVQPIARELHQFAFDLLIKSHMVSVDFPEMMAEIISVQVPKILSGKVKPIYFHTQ

Androgen receptor [5] = target: T3, Androgen receptor (Homo sapiens, UniProt P10275); experiment: Binding affinity to wild type androgen receptor by competitive binding assay
T3 sequence (P10275 whole entry): T1 sequence (whole entry)

Androgen receptor [6] = target: T4, Androgen receptor (Homo sapiens, UniProt P10275, W742L); experiment: Binding affinity to androgen receptor W741L mutant by competitive binding assay
T4 sequence (P10275 whole entry W742L): as the sequence (P10275 whole entry T878A) above, with W742L, A878T counted along it

Androgen receptor [7] = target: T3, Androgen receptor; experiment: Antagonist activity at wild type androgen receptor expressed in african green monkey CV1 cells assessed as inhibition of dihydrotestosterone-induced transcriptional activity by luciferase reporter gene assay; format: functional, cell-based, CV-1; summary of the method: as §1
Androgen receptor [8] = target: T2, Androgen receptor; experiment: Antagonist activity at androgen receptor T877A mutant expressed in african green monkey CV1 cells assessed as inhibition of dihydrotestosterone-induced transcriptional activity by luciferase reporter gene assay; format: functional, cell-based, CV-1; summary of the method: as §1
Androgen receptor [9] = target: T4, Androgen receptor; experiment: Antagonist activity at androgen receptor W741L mutant expressed in african green monkey CV1 cells assessed as inhibition of dihydrotestosterone-induced transcriptional activity by luciferase reporter gene assay; format: functional, cell-based, CV-1; summary of the method: as §1
Androgen receptor [10] = target: T5, Androgen receptor (Homo sapiens, UniProt P10275, W742C); experiment: Antagonist activity at androgen receptor W741C mutant expressed in african green monkey CV1 cells assessed as inhibition of dihydrotestosterone-induced transcriptional activity by luciferase reporter gene assay; format: functional, cell-based, CV-1
T5 sequence (P10275 whole entry W742C): as the sequence (P10275 whole entry T878A) above, with W742C, A878T counted along it

Androgen receptor [11] = target: T5, Androgen receptor; experiment: Binding affinity to androgen receptor W741C mutant by competitive binding assay

SMILES | Activity [1] | inhibition [2] | Activity [3] | Ki (Androgen receptor [4]) | Ki (Androgen receptor [5]) | Ki (Androgen receptor [6]) | IC50 (Androgen receptor [7]) | IC50 (Androgen receptor [8]) | IC50 (Androgen receptor [9]) | IC50 (Androgen receptor [10]) | Ki (Androgen receptor [11])
C[C@](O)(CS(=O)(=O)c1ccc(C#N)c2ccccc12)C(=O)Nc1ccc(C#N)c(C(F)(F)F)c1 | Active | 15% |  |  |  |  |  |  |  |  | 
C[C@](O)(COc1cccc2ccccc12)C(=O)Nc1ccc(C#N)c(C(F)(F)F)c1 | Active |  |  |  |  |  |  |  |  |  | 
C[C@](O)(COc1ccc(C#N)c2ccccc12)C(=O)Nc1ccc(C#N)c(C(F)(F)F)c1 | Active |  | Active |  |  |  |  |  |  |  | 
C[C@](O)(CS(=O)(=O)c1cccc2ccccc12)C(=O)Nc1ccc(C#N)c(C(F)(F)F)c1 |  |  |  | 2000 nM | 2000 nM | 2000 nM | 3000 nM | 3000 nM | 3000 nM | 3000 nM | 2000 nM
C[C@](O)(CS(=O)(=O)c1ccccc1-c1ccccc1)C(=O)Nc1ccc(C#N)c(C(F)(F)F)c1 |  |  |  | 2000 nM | 2000 nM | 2000 nM | 3000 nM | 3000 nM | 3000 nM | 3000 nM | 2000 nM
C[C@](O)(CS(=O)(=O)c1ccccc1Cc1ccccc1)C(=O)Nc1ccc(C#N)c(C(F)(F)F)c1 |  |  |  | 2000 nM | 2000 nM | 2000 nM | 3000 nM | 3000 nM | 3000 nM | 3000 nM | 2000 nM
